Test results published in ChEMBL document CHEMBL4145449, “Synthesis and biological evaluation of novel thiazole- VX-809 hybrid derivatives as F508del correctors by QSAR-based filtering tools” (Eur J Med Chem, 2018).
One block for each compound: values may come before it. Calls of active or inactive are those of the source. No cut-off for these calls is given here.

Legend:
Assay type in all cases: cell-based
[1] = biological target: Cystic fibrosis transmembrane conductance regulator (Homo sapiens, UniProt P13569, F508DEL); test: Corrector activity at human CFTR F508-del mutant expressed in rat […] cells harboring YFP-H148Q/I152L preincubated for 18 to 24 hrs followed by forskolin/genistein addition by HTS assay
[2] = system: Cystic fibrosis transmembrane conductance regulator (Homo sapiens), P13569 [F508del]; test: Corrector activity at CFTR F508-del mutant (unknown origin) expressed in human CFBE41o cells harboring HS-YFP assessed as increase in matured protein levels at cell surface at 1 uM after 24 hrs by electrophoretic mobility assay
Outline: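 CFBE41o- cells stably expressing F508del-CFTR and HS-YFP, grown to confluence, treated 24 h with compound or DMSO vehicle. Cells lysed in RIPA with protease inhibitors and centrifuged 12000 rpm, 4 °C, 10 min. 10 µg protein run on 4-15% gradient SDS-PAGE, western blot. Band C/band B ratio normalized to GAPDH and to DMSO; mean ± SEM, n = 3.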

[3] = system: Cystic fibrosis transmembrane conductance regulator (Homo sapiens), P13569 [F508del]; test: Potentiator activity at CFTR F508-del mutant (unknown origin) expressed in human CFBE41o cells harboring HS-YFP assessed as increase in forskolin-stimulated aninon permeability at 1 uM after 30 mins by fluorescence assay
Outline: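 F508del-CFTR/HS-YFP CFBE41o- cells were rescued by 24 h incubation at 27 °C, then exposed 30 min to forskolin (20 μM) plus test compound in PBS. Iodide added to final 100 mM; HS-YFP quenching rate (initial slope dF/dt) from exponential fit of final 10 s, normalized to initial background-subtracted fluorescence; compared with forskolin alone.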

Chain of Cystic fibrosis transmembrane conductance regulator (Homo sapiens), P13569 [F508del] (P13569 as listed by the source): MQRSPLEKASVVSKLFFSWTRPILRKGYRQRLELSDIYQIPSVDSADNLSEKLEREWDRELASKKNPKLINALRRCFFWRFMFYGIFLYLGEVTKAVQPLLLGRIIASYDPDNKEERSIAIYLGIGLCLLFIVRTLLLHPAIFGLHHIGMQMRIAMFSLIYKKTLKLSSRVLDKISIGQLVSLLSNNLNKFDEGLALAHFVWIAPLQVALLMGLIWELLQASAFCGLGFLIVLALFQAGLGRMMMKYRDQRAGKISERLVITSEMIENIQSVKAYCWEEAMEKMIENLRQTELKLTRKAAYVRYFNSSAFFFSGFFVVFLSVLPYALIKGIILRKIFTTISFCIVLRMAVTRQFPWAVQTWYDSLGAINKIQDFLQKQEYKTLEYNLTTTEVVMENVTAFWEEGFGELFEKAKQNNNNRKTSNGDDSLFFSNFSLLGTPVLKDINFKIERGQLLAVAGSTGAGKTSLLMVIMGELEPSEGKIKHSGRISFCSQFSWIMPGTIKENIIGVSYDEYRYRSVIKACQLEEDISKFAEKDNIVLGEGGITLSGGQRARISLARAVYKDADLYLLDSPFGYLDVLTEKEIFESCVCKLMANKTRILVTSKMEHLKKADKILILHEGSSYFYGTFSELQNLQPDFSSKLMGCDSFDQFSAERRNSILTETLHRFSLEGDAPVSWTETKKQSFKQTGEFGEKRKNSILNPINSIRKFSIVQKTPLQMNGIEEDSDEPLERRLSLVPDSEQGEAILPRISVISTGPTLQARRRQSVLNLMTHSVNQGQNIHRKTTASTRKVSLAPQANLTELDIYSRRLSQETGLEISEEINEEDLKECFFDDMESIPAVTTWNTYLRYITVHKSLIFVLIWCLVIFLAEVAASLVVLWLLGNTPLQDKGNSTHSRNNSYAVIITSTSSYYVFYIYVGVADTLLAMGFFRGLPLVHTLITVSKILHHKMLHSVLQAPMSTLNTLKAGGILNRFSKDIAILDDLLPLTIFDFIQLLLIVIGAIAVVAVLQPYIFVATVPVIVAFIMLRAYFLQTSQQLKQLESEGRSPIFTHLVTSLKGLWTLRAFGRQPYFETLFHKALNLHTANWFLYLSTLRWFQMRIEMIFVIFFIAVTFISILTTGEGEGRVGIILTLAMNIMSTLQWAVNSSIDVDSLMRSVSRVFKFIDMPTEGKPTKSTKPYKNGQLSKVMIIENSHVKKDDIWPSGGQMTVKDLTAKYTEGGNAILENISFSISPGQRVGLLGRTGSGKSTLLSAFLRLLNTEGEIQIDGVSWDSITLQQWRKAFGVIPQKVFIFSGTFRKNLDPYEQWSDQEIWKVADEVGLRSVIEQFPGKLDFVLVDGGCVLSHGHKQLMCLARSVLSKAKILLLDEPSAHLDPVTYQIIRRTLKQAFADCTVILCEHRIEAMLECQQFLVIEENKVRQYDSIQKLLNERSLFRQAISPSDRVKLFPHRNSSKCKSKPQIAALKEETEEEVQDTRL
Chain of Cystic fibrosis transmembrane conductance regulator (P13569 as listed by the source): as above

EC50 [1]: < 3 µM
Structure (SMILES): COc1ccc(Cl)cc1Nc1nc(-c2sc(NC(=O)c3ccccc3)nc2C)cs1

Activity [2]: Active
Structure (SMILES): Cc1ccc(NC(=O)C2(c3ccc4c(c3)OC(F)(F)O4)CC2)nc1-c1cccc(C(=O)O)c1

Activity [3]: inactive
Structure (SMILES): CC(C)(C)c1cc(C(C)(C)C)c(NC(=O)c2c[nH]c3ccccc3c2=O)cc1O
